The source made the active and inactive calls. The rule behind the calls is not given here.
Legend:
Format in all cases: functional
[1] = biological target: T1, Transcriptional activator protein LuxR (Aliivibrio fischeri) (UniProt P12746); assay: Agonist activity at Vibrio fischeri LuxR assessed as activation of quorum sensing activation mediated bioluminescence
T1 sequence (whole entry): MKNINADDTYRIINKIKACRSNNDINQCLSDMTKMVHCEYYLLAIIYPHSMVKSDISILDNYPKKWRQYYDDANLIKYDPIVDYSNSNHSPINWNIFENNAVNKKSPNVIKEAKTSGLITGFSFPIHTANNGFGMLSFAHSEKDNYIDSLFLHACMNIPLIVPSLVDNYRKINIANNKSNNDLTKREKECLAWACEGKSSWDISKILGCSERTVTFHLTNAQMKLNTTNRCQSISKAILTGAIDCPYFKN

[2] = biological target: T2, Transcriptional activator protein LuxR (Aliivibrio fischeri, UniProt P12746); assay: Antagonist activity at Vibrio fischeri LuxR assessed as inhibition of 3-oxo-C6-HSL-induced quorum sensing activation mediated bioluminescence
T2 sequence (P12746 whole entry): T1 sequence (whole entry)
Procedure, shortened: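 Bioluminescence induced with 200 nM 3-oxo-C6-HSL, with test compounds added. IC50 is the concentration that halves the induced light intensity. Values are means of three experiments with standard deviation.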

Aliivibrio fischeri = assay: Antimicrobial activity against Vibrio fischeri incubated overnight at 37 degC by disc diffusion assay
Procedure, shortened: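 Disk diffusion susceptibility assay following CLSI guidelines, with a kanamycin control disk. Compounds were tested at 20 μM, 200 μM, 2 mM and 20 mM. Inhibition zones were measured after overnight incubation at 37 °C, and the MIC was taken from these tested levels.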

Row | Activity [1] | IC50 ([2]; read-out: IC50) [µM] | IC50 [2] | Structure (SMILES) | MIC (Aliivibrio fischeri) [µM]
1 | inactive | 6.2 |  | CCCCCCCCCCCCn1cc[n+](C(c2ccc(Cl)cc2)c2ccc(Cl)cc2)c1 | 
2 | inactive |  | Not Active | CCCCn1cc[n+](C(c2ccccc2)c2ccccc2)c1.[Br-] | 
3 | inactive | 76 |  | CCCCCCCCn1cc[n+](C(c2ccccc2)c2ccccc2)c1 | 
4 | inactive | 63 |  | CCCCCCn1cc[n+](C(c2ccc(Cl)cc2)c2ccc(Cl)cc2)c1 | 
5 | inactive | 5.3 |  | CCCCCCCCCCCCCCCCn1cc[n+](C2CCCC2)c1 | 
6 | inactive | 52 |  | CCCCCCn1cc[n+](C(c2ccc(Cl)cc2Cl)c2ccc(Cl)cc2Cl)c1 | 
7 | inactive | 18 |  | CCCCCCCCCCn1cc[n+](C(c2ccccc2)c2ccccc2)c1 | 
8 | inactive | 9.8 |  | CCCCCCCCn1cc[n+](C(c2ccc(Cl)cc2)c2ccc(Cl)cc2)c1 | 
9 | inactive |  | Not Active | CCCCCCCCCCCCCCn1cc[n+](C(c2ccc(Cl)cc2Cl)c2ccc(Cl)cc2Cl)c1.[Br-] | 
10 | inactive | 4 |  | CCCCCCCCCCn1cc[n+](C2c3ccccc3-c3ccccc32)c1 | 
11 | inactive | 75 |  | CCCCCCCCCCCCCCn1cc[n+](C(c2ccc(Cl)cc2)c2ccc(Cl)cc2)c1 | 
12 | inactive | 2.7 |  | CCCCCCCCCCCCCCn1cc[n+](C2c3ccccc3-c3ccccc32)c1 | 
13 | inactive | 5.8 |  | CCCCCCCCCCn1cc[n+](C(c2ccc(Cl)cc2)c2ccc(Cl)cc2)c1 | 
14 | inactive | 7.3 |  | CCCCCCCCCCCCCCCCn1cc[n+](C(c2ccccc2)c2ccccc2)c1 | 
15 | inactive | 5.2 |  | CCCCCCCCCCCCCCn1cc[n+](C(c2ccccc2)c2ccccc2)c1 | 
16 | inactive | 68 |  | CCCCCCCCn1cc[n+](C2CCCC2)c1 | 
17 | inactive | 35 |  | CCCCCCCCn1cc[n+](C2c3ccccc3-c3ccccc32)c1 | 
18 | inactive | 6.5 |  | CCCCCCCCCCCCn1cc[n+](C(c2ccc(Cl)cc2Cl)c2ccc(Cl)cc2Cl)c1 | 
19 | inactive | 1.4 |  | CCCCCCCCCCCCn1cc[n+](C2c3ccccc3-c3ccccc32)c1 | 200
20 | inactive | 14.7 |  | CCCCCCCCCCCCCCCCn1cc[n+](C2c3ccccc3-c3ccccc32)c1 | 
21 | inactive | 153 |  | CCCCCCn1cc[n+](C(c2ccccc2)c2ccccc2)c1 | 
22 | inactive |  | Not Active | CCCCCCCCCCCCCCCCCCn1cc[n+](C(c2ccc(Cl)cc2)c2ccc(Cl)cc2)c1.[Br-] | 
23 | inactive | 11 |  | CCCCCCCCCCCCn1cc[n+](C2CCCC2)c1 | 
24 | inactive | 8.9 |  | CCCCCCCCn1cc[n+](C(c2ccc(Cl)cc2Cl)c2ccc(Cl)cc2Cl)c1 | 
25 | inactive | 86 |  | CCCCCCCCCCCCCCCCCCn1cc[n+](C2CCCC2)c1 | 
26 | inactive | 4.9 |  | CCCCCCCCCCn1cc[n+](C(c2ccc(Cl)cc2Cl)c2ccc(Cl)cc2Cl)c1 | 
27 | inactive | 3.4 |  | CCCCCCCCCCCCCCn1cc[n+](C2CCCC2)c1 | 200
28 | inactive | 33 |  | CCCCCCCCCCn1cc[n+](C2CCCC2)c1 | 
29 | inactive | 6.1 |  | CCCCCCCCCCCCn1cc[n+](C(c2ccccc2)c2ccccc2)c1 | 200
30 | inactive |  | Not Active | CCCCCCCCCCCCCCCCCCn1cc[n+](C(c2ccc(Cl)cc2Cl)c2ccc(Cl)cc2Cl)c1.[Br-] | 
